Screens: PubChem BioAssay, Broad Institute
IDH1 mut inh: inhibitors of IDH1 R132H reductase, primary screen, biochemical, plate reader, single point | actives 0.18% (n = 70,000) | inhibition, % at 10 µM | diaphorase/resazurin fluorescence, 60 min | Isocitrate dehydrogenase [NADP] cytoplasmic (Homo sapiens), O75874; in the data active = inhibition above about 34%; inconclusive = no clear call, values can overlap the other calls; inactive = below about 11%;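 note: 0% = DMSO and 100% = no enzyme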
Pf Dd2 inh: P. falciparum Dd2 growth inhibitors, primary screen, SYBR Green fluorescence, single dose replicates; 72 h; hits give low values; actives 2.3% (n = 94,000); AID 1159554, 2015; activity change, % at 10 µM; in the data active = activity change below about -80%; inconclusive = no clear call, values can overlap the other calls
GASC1 inh: inhibitors of GASC-1 (KDM4C) histone demethylase, primary screen, biochemical, single concentration HTS | Lysine-specific demethylase 4C (Homo sapiens), Q9H3R0 | inhibition, % at 12.5 µM | actives 0.15% (n = 96,000) | GST-KDM4C 2-372, H3K9me3 peptide, LANCE TR-FRET;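 active = mean replicate inhibition above about 25%, with at least 55% of replicates also reaching it, limit read from the data, passing the limit was not always enough; inconclusive = only one of those two conditions met; inactive = neither condition met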
Target sequence (Q9H3R0 2-372 limits assumed): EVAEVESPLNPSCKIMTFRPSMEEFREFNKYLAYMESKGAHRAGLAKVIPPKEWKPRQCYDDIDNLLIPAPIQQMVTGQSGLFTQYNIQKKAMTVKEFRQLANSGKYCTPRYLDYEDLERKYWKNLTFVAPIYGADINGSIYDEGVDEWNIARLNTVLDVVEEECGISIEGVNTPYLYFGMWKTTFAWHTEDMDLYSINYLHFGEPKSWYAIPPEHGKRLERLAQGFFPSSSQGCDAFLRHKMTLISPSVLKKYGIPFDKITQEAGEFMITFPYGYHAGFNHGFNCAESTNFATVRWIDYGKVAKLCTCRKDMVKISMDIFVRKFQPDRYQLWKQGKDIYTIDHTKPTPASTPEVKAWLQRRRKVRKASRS
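reagent = H3K9me3 peptide substrate, Fe(II), 2-oxoglutarate | system = GST-tagged GASC-1 (JMJD2C) catalytic fragment, aa 2-372 | amount = enzyme final amount 10 nM | read-out = Fall in 671/618 emission ratio as inhibition | medium = HEPES buffer, pH 7.5, plus ascorbate | schedule = 30 min reaction, 60 min detection, RT | measured by = LANCE TR-FRET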
T cruzi growth-1: T. cruzi intracellular proliferation inhibitors, primary screen, cell-based, beta-gal Tulahuen parasites, NIH3T3 host, luminescence. inhibition, % at 8.34 µM. AID 624255, 2012. T. cruzi beta-gal in NIH3T3, GalScreen luminescence, 90 h. actives 5.9% (n = 77,000);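 active = mean inhibition above about 93%, with at least 55% of replicates each passing it, limit read from the data, passing the limit was not always enough; inconclusive = only one of those two conditions holds; inactive = neither condition holds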
T cruzi growth-2: T. cruzi intracellular proliferation inhibitors, confirmation, cell-based, NIH3T3 host, beta-gal parasite, luminescence, cherry-pick; actives 72% (n = 5,600); shares compounds with T cruzi growth-1; inhibition, % at 8.35 µM; T. cruzi beta-gal in NIH3T3, GalScreen luminescence, 90 h;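 active = mean replicate inhibition above about 95% and at least 55% of replicates individually reaching it, limit read from the data; inconclusive = only one of the two criteria is met; inactive = neither criterion is met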
T cruzi growth-3: inhibitors of intracellular T. cruzi replication, confirmation, NIH3T3 host cells, beta-gal parasites, cherry-pick, set 2. shares compounds with T cruzi growth-1. T. cruzi beta-gal in NIH3T3, GalScreen luminescence, 90 h. inhibition, % at 2.09 µM. actives 21% (n = 5,600). AID 651740, 2012;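 active = mean inhibition above about 95%, with at least 55% of replicates also reaching it, limit read from the data; inconclusive = meets just one of the two conditions; inactive = meets neither condition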;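 note: plate controls were neutral control median for no effect and positive control median for full effect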
3T3 cytotox: cytotoxicity in mouse NIH/3T3 fibroblasts, confirmation, cytotoxicity control for T. cruzi proliferation inhibitor project, cell-based, cherry-pick, single point; shares compounds with T cruzi growth-1; cytotoxicity (signal decrease), % at 8.35 µM; actives 14% (n = 5,600); NIH/3T3 viability, CellTiter-Glo ATP luminescence, 90 h;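 active = mean signal decrease across replicates above about 35% based on untreated-well scatter, with enough replicates individually passing, limit read from the data; inconclusive = no rule stated though some were filed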;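 note: 0% = median of neutral control wells and 100% = median of positive control wells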
NIH3T3 tox 2: NIH/3T3 fibroblast cytotoxicity, confirmation, cytotoxicity control, cell-based, cherry-pick, single point, set 2 | shares compounds with T cruzi growth-1 | NIH/3T3 viability, CellTiter-Glo ATP luminescence, 90 h | inhibition, % at 24.9 µM | actives 56% (n = 5,600) | AID 651744, 2012;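 active = mean loss of cell viability signal at or above a set limit, and enough replicates individually reaching it; inconclusive = meets only the mean limit or only the replicate share; inactive = meets neither condition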;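 note: 0% = median of neutral control wells and 100% = median of positive control wells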
Starred values were filed as active, the others as inactive; ? = inconclusive; . = no result shown. Only some compounds are listed: those with a hit (about 5.9% of all), similar ones and a draw of the others.

SMILES | IDH1 mut inh | Pf Dd2 inh | GASC1 inh | T cruzi growth-1 | T cruzi growth-2 | T cruzi growth-3 | 3T3 cytotox | NIH3T3 tox 2
CS(=O)(=O)N(CC(=O)NC1CCCCC1)c1ccc(F)c(Cl)c1 | 0 | . | . | . | . | . | . | .
C[C@H]1CCCCO[C@H](CN(C)S(=O)(=O)c2cccs2)[C@@H](C)CN([C@@H](C)CO)C(=O)c2cc(NC(=O)Nc3ccc(C(F)(F)F)cc3)ccc2O1 | . | -71 | -3 | 99* | 105* | 109* | -22 | -2
Cc1cc(=O)[nH]c(SCCOc2c(C)ccc(C)c2Cl)n1 | 1 | . | . | . | . | . | . | .
CCN(CC(=O)Nc1ccc(Br)cc1F)S(=O)(=O)c1ccc2ccccc2c1 | 0 | . | . | . | . | . | . | .
C[C@@H]1CCCCO[C@H](CN(C)C(=O)Cc2ccccc2)[C@@H](C)CN([C@@H](C)CO)C(=O)c2cc(N(C)C)ccc2O1 | -2 | -22 | 0 | 97* | 46 | 27 | -40 | -13
COc1ccc(NC(=O)Nc2ccc3c(c2)C(=O)N([C@@H](C)CO)C[C@@H](C)[C@@H](CN(C)S(=O)(=O)c2ccc(OC)cc2)OCCCC[C@H](C)O3)cc1 | 0 | 10 | 0 | -48 | . | . | . | .
COc1ccc(C#Cc2ccc([C@H]3[C@@H](CO)N4CCCCN(C(=O)c5ccncc5)C[C@H]34)cc2)cc1 | . | -51 | 1 | 101* | 102* | 63 | 26 | 106*
Cc1ccc(NC(=O)CSc2nc3sc(C)c(C)c3c(=O)n2-c2ccc(C)c(C)c2)cc1 | 1 | . | . | . | . | . | . | .
Cc1ncc(CO)c(/C=N/NC(=O)CCCCCC(=O)Nc2ccccc2O)c1O | 0 | . | . | . | . | . | . | .
O=C(C[C@H]1C[C@@H]2c3cc(NC(=O)c4ccc5c(c4)OCO5)ccc3O[C@@H]2[C@@H](CO)O1)NCc1ccc(Cl)cc1 | 0 | -41 | 1 | 101* | 101* | 56 | 21 | 25
CC(C)CC#Cc1cnc2c(c1)C(=O)N([C@@H](C)CO)C[C@H](C)[C@@H](CN(C)S(=O)(=O)c1ccccc1)O2 | -4 | -45 | -3 | ? | 102* | 72 | 13 | ?
C[C@H](CO)N1C[C@H](C)[C@H](CN(C)Cc2ccc(Oc3ccccc3)cc2)Oc2ccc(NC(=O)Nc3cccc4ccccc34)cc2C1=O | . | -65 | -3 | 123* | 104* | 100* | 33 | 37*
COc1ccc(-c2ccc([C@@H]3[C@@H](CO)N4CCCCN(C(=O)c5ccc6c(c5)OCO6)C[C@@H]34)cc2)cc1 | . | -76 | -1 | 115* | 98* | 39 | 2 | 43*
OC[C@H]1[C@H](c2ccc(-c3ccccc3)cc2)[C@@H]2CN(Cc3cncnc3)CCCCN12 | . | -40 | -1 | 107* | 103* | 94 | 23 | 34*
C[C@@H]1CCCCO[C@@H](CN(C)Cc2ccc(C(F)(F)F)cc2)[C@@H](C)CN([C@H](C)CO)C(=O)c2cc(NS(=O)(=O)c3ccc(Cl)cc3)ccc2O1 | . | -8 | -1 | 108* | 95* | 110* | 25 | 102*
CCn1c2ccccc2c2cc(NC(=O)CCN3C(=O)c4ccccc4C3=O)ccc21 | 0 | . | . | . | . | . | . | .
COc1ccc(C(=O)N(Cc2nc(-c3ccc(Cl)cc3)no2)C(C)C)cc1OC | 0 | . | . | . | . | . | . | .
Cc1ccc(S(=O)(=O)Nc2ccc3c(c2)C(=O)N([C@@H](C)CO)C[C@@H](C)[C@H](CN(C)S(=O)(=O)c2ccc(F)cc2)OCCCC[C@@H](C)O3)cc1 | . | -22 | 0 | 103* | 106* | 66 | -1 | 6
O=S(=O)(Cc1ccccc1)N1CCCCN2[C@H](CO)[C@@H](c3ccc(-c4ccc(F)cc4)cc3)[C@H]2C1 | . | 8 | 0 | ? | 103* | 66 | 35* | 105*
